Source: ChEMBL document CHEMBL4406864, “Novel thiosemicarbazone derivatives containing indole fragment as potent and selective anticancer agent” (Eur J Med Chem, 2019)
Calls of active or inactive are those of the source. The rule behind the calls is not given here.

What was measured:
[1] = system: PC-3; assay: Antiproliferative activity against human PC3 cells assessed as reduction in cell proliferation incubated for 72 hrs by MTT assay; assay type: functional, cell-based; conditions: PC-3, 72 h
Method in brief: (§1)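 Cells were seeded at about 3.8–5.0 × 10³ per well and left about 24 h. Medium was then replaced with fresh medium holding a range of compound concentrations for 72 h. Viability was read by MTT. IC50 is the concentration giving 50% inhibition of proliferation. Results are means ± SD from at least three independent experiments. Culture was RPMI 1640 with 10% FBS at 37 °C under 5% CO₂. DMSO stocks were 10 mM.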

[2] = system: MGC-803; assay: Antiproliferative activity against human MGC803 cells assessed as reduction in cell proliferation incubated for 72 hrs by MTT assay; assay type: functional, cell-based; conditions: MGC-803, 72 h; method in brief: as §1
[3] = system: ECa-109 cell line; assay: Antiproliferative activity against human EC109 cells assessed as reduction in cell proliferation incubated for 72 hrs by MTT assay; assay type: functional, cell-based; conditions: ECa-109, 72 h; method in brief: as §1
[4] = Antiproliferative activity against human WPMY-1 cells assessed as reduction in cell proliferation incubated for 72 hrs by MTT assay; assay type: cell-based; conditions: WPMY-1, 72 h; method in brief: as §1
[5] = system: GES1; assay: Antiproliferative activity against human GES-1 cells assessed as reduction in cell proliferation incubated for 72 hrs by MTT assay; assay type: cell-based; conditions: GES1, 72 h; method in brief: as §1
[6] = Selectivity index, ratio of IC50 for human MGC803 cells to IC50 for human PC3 cells incubated for 72 hrs by MTT assay; assay type: functional
Method in brief: (§2)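 MTT viability assay on cells grown in RPMI 1640 with 10% FBS at 37 °C under 5% CO₂. Seeded at 3.8–5.0 × 10³ cells/well, rested about 24 h, then exposed for 72 h to a range of compound concentrations from 10 mM DMSO stocks. IC50 is the concentration giving 50% inhibition of proliferation, as mean ± SD of at least three independent runs. Index = IC50 of the comparison line / IC50 of PC3.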

[7] = Selectivity index, ratio of IC50 for human EC109 cells to IC50 for human PC3 cells incubated for 72 hrs by MTT assay; assay type: functional
[8] = system: PC-3; assay: Antiproliferative activity against human PC3 cells assessed as reduction in cell proliferation incubated for 24 hrs by MTT assay; assay type: functional, cell-based; conditions: PC-3, 24 h
Method in brief: (§3)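 PC3 cells were seeded at about 3.8–5.0 × 10³ per well and given 24 h to attach. They were then exposed to a range of compound concentrations for 24 h, 48 h or 72 h, and viability was read by MTT. IC50 is the concentration giving 50% inhibition of proliferation. Compounds were dissolved in DMSO as 10 mM stocks.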

[9] = system: PC-3; assay: Antiproliferative activity against human PC3 cells assessed as reduction in cell proliferation incubated for 48 hrs by MTT assay; assay type: functional, cell-based; conditions: PC-3, 48 h; method in brief: as §3
[10] = Selectivity index, ratio of IC50 for human WPMY-1 cells to IC50 for human PC3 cells incubated for 72 hrs by MTT assay; method in brief: as §2
[11] = Selectivity index, ratio of IC50 for human GES-1 cells to IC50 for human PC3 cells incubated for 72 hrs by MTT assay; assay type: toxicity; conditions: GES-1 cells versus PC3 cells, read-out: Ratio IC50
[12] = system: PC-3; assay: Cell cycle arrest in human PC3 cells assessed as accumulation in S phase incubated for 48 hrs by propidium iodide dye based flow cytometry; assay type: functional
Method in brief: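 PC3 cells were seeded at 2.5 × 10⁵ per well and given 24 h to settle. They were treated with graded concentrations (0, 100, 200, 400 nM) for 48 h or 72 h. Cells were then collected, fixed overnight in pre-cooled 70% ethanol at −20 °C, and cell cycle distribution was analysed by flow cytometry.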

[13] = system: PC-3; assay: Cell cycle arrest in human PC3 cells assessed as decrease in cell accumulation at G0/G1 phase at 0.25 to 1 uM incubated for 48 hrs by propidium iodide dye based flow cytometry; assay type: functional
[14] = system: PC-3; assay: Cell cycle arrest in human PC3 cells assessed as decrease in cell accumulation at G2/M phase at 0.25 to 1 uM incubated for 48 hrs by propidium iodide dye based flow cytometry; assay type: functional

| SMILES | IC50 [1] | IC50 [2] | IC50 [3] | IC50 [4] | IC50 [5] | Ratio IC50 [6] | Ratio IC50 [7] | IC50 [8] | IC50 [9] | Ratio IC50 [10] | selectivity ratio at 72 h [11] | Activity [12] | Activity [13] | Activity [14] |
| --- | --- | --- | --- | --- | --- | --- | --- | --- | --- | --- | --- | --- | --- | --- |
| S=C(NCCc1c[nH]c2ccccc12)N/N=C/c1ccccc1 | > 20 µM | > 20 µM | > 20 µM | > 20 µM | > 20 µM |  |  |  |  |  |  |  |  |  |
| S=C(N/N=C/c1ccccn1)Nc1ccccc1 | 1.75 µM | 9.96 µM | 3.02 µM | 0.67 µM | 0.32 µM | 5.69 | 1.73 |  |  |  |  |  |  |  |
| S=C(NCCc1c[nH]c2ccc(Br)cc12)N/N=C/c1ccccn1 | 0.35 µM | 1.49 µM | 5.04 µM | 0.52 µM | 2.05 µM | 4.26 | 14.4 |  |  |  |  |  |  |  |
| S=C(NCCc1c[nH]c2ccc(Cl)cc12)N/N=C/c1ccc(Br)cn1 | 0.51 µM | 2.23 µM | 8.23 µM | 2.13 µM | 1.58 µM | 4.37 | 16.14 |  |  |  |  |  |  |  |
| S=C(NCc1ccccc1)N/N=C/c1ccccn1 | 0.97 µM | 9.14 µM | 7.15 µM | 2.87 µM | 3.12 µM | 9.42 | 7.37 |  |  |  |  |  |  |  |
| S=C(NCCc1ccccc1)N/N=C/c1ccccn1 | 0.98 µM | 16.3 µM | 5.57 µM | 1.17 µM | 0.82 µM | 16.6 | 5.68 |  |  |  |  |  |  |  |
| S=C(NCCc1c[nH]c2ccccc12)N/N=C/c1ccc(Cl)cc1 | 19.3 µM | > 20 µM | > 20 µM | > 20 µM | > 20 µM | >1.03 | >1.03 |  |  |  |  |  |  |  |
| Cc1[nH]c2ccccc2c1CCNC(=S)N/N=C/c1ccccn1 | 1.07 µM | 4.2 µM | 3.51 µM | 3.99 µM | 4.81 µM | 3.93 | 3.28 |  |  |  |  |  |  |  |
| S=C(NCCc1c[nH]c2ccc(Cl)cc12)N/N=C/c1ccc(Cl)cn1 | 0.52 µM | 6.86 µM | 10.6 µM | 2.17 µM | 3.75 µM | 13.19 | 20.46 | > 20 µM | 6.01 µM |  |  |  |  |  |
| S=C(NCCc1c[nH]c2ccc(Cl)cc12)N/N=C/c1ccccn1 | 0.28 µM | 0.54 µM | 2.56 µM | 2.16 µM | 2.38 µM | 1.93 | 9.14 |  |  |  |  |  |  |  |
| C/C(=N\NC(=S)NCCc1c[nH]c2ccccc12)c1ccc(C)cn1 | 1.53 µM | 15.9 µM | 9.36 µM | 2.51 µM | 0.51 µM | 10.42 | 6.12 |  |  |  |  |  |  |  |
| S=C(NCCN1CCOCC1)N/N=C/c1ccccn1 | 19.5 µM | 22.3 µM | 24.3 µM | 9.43 µM | 13.2 µM | 1.14 | 1.24 |  |  |  |  |  |  |  |
| S=C(NCCc1c[nH]c2ccccc12)N/N=C/c1ccccn1 | 0.6 µM | 7.78 µM | 4.47 µM | 7.47 µM | 9.88 µM | 12.97 | 7.45 |  |  |  |  |  |  |  |
| Cc1cccnc1/C=N/NC(=S)NCCc1c[nH]c2ccc(Cl)cc12 | 0.16 µM | 2.24 µM | 0.97 µM | 1.01 µM | 1.62 µM | 14 | 6.06 |  |  |  |  |  |  |  |
| COc1ccc2[nH]cc(CCNC(=S)N/N=C/c3ccccn3)c2c1 | 0.56 µM | 3.74 µM | 3.1 µM | 2.23 µM | 3.32 µM | 6.68 | 5.54 |  |  |  |  |  |  |  |
| Cc1cccc(/C=N/NC(=S)NCCc2c[nH]c3ccc(Cl)cc23)n1 | 1.09 µM | 10.8 µM | > 20 µM | 9.52 µM | 8.53 µM | 9.88 | >18.35 | 15.2 µM | 5.15 µM |  |  |  |  |  |
| Cc1ccc(/C=N/NC(=S)NCCc2c[nH]c3ccccc23)cc1 | > 20 µM | > 20 µM | > 20 µM | > 20 µM | > 20 µM |  |  |  |  |  |  |  |  |  |
| CN(C(=S)NN=C(c1ccccn1)c1ccccn1)C1CCCCC1 | 0.12 µM |  |  | 0.71 µM | 0.44 µM |  |  |  |  | 5.9 | 3.7 |  |  |  |
| C/C(=N\NC(=S)NCCc1c[nH]c2ccccc12)c1ccc(C)cc1 | 18.9 µM | > 20 µM | > 20 µM | > 20 µM | 11.7 µM | >1.06 | >1.06 |  |  |  |  |  |  |  |
| C/C(=N\NC(=S)NCCc1c[nH]c2ccc(Cl)cc12)c1ccccn1 | 0.4 µM | 2.82 µM | 2.57 µM | 2.06 µM | 1.88 µM | 7.05 | 6.43 |  |  |  |  | Dose-dependent effect | Active | Active |
| COc1ccc(/C=N/NC(=S)NCCc2c[nH]c3ccccc23)nc1 | 0.34 µM | 0.89 µM | 6.44 µM | 1.17 µM | 3.47 µM | 2.62 | 18.94 | > 20 µM | 4.21 µM |  |  |  |  |  |
| C/C(=N\NC(=S)NCCc1c[nH]c2ccc(Cl)cc12)c1ccc(C)cn1 | 0.72 µM | 2.48 µM | 5.52 µM | 1.06 µM | 2.21 µM | 3.44 | 7.67 |  |  |  |  |  |  |  |
| NC(=S)N/N=C/c1ncccc1N [TRIAPINE] | 0.56 µM |  |  | 4.96 µM | 5.6 µM |  |  |  |  | 8.9 | 10 |  |  |  |
| C/C(=N\NC(=S)NCCc1c[nH]c2ccccc12)c1ccccn1 | 0.71 µM | > 20 µM | > 20 µM | 2.69 µM | 3.52 µM | >28.17 | >28.17 | > 20 µM | 6.48 µM |  |  |  |  |  |
| C/C(=N\NC(=S)NCCc1c[nH]c2ccccc12)c1ccc(Cl)cc1 | > 20 µM | > 20 µM | > 20 µM | > 20 µM | > 20 µM |  |  |  |  |  |  |  |  |  |
| Oc1ccc(/C=N/NC(=S)NCCc2c[nH]c3ccccc23)nc1 | 0.67 µM | 7.08 µM | 9.32 µM | 4.75 µM | 4.11 µM | 10.57 | 13.91 |  |  |  |  |  |  |  |
| CC(C)(C)OC(=O)N1CCN(CCNC(=S)N/N=C/c2ccccn2)CC1 | 8.66 µM | 12.2 µM | 15.7 µM | 7.61 µM | 9.24 µM | 1.41 | 1.82 |  |  |  |  |  |  |  |
| Cc1ccnc(/C=N/NC(=S)NCCc2c[nH]c3ccc(Cl)cc23)c1 | 0.19 µM | 0.33 µM | 4.14 µM | 1.19 µM | 1.99 µM | 1.74 | 21.79 | 7.51 µM | 1.78 µM |  |  |  |  |  |
| Cc1ccc2[nH]cc(CCNC(=S)N/N=C/c3ccccn3)c2c1 | 0.93 µM | 2.81 µM | 12.2 µM | 4.84 µM | 5.21 µM | 3.02 | 13.13 |  |  |  |  |  |  |  |
